We go through one compound from ChEMBL document CHEMBL1143565, “Pyrido[2,3-d]pyrimidin-7-ones as specific inhibitors of cyclin-dependent kinase 4” (J Med Chem, 2005).

The target of assay [1] is Mitogen-activated protein kinase 14 (Homo sapiens, UniProt Q16539). Description: Inhibition of Stress activated protein kinase 2a.
The target in assay [2] is Mitogen-activated protein kinase 11 (Homo sapiens, UniProt Q15759). Description: Inhibition of Stress activated protein kinase 2b.
Assay [3] is described as follows: Inhibition of Tyrosine-protein kinase CSK.
Assay [4] addresses Ribosomal protein S6 kinase alpha-5 (Homo sapiens, UniProt O75582). Description: Inhibition of mitogen and stress-activated protein kinase-1(MSK-1 kinase).
Assay [5] can be described thus: Inhibition of Protein Kinase A. Further details: species or system Homo sapiens.
For assay [6], the target named is Protein kinase C (PKC). Description: Inhibition of Protein Kinase C. The class given is protein assay, Homo sapiens.
The target in assay [7] is Serine/threonine-protein kinase AKT (Homo sapiens, UniProt P31751+Q9Y243+P31749). The experiment in a line: Inhibition of Protein kinase B. Type of assay: protein assay.
Assay [8] is described as follows: Inhibition of Phosphorylase kinase.
Assay [9] has as its target Glycogen synthase kinase-3 beta (Homo sapiens, UniProt P49841). Description: Inhibition of Glycogen synthase kinase 3 beta.
The target of assay [10] is MAP kinase-activated protein kinase 2 (Homo sapiens, UniProt P49137). The experiment in a line: Inhibition of MAP kinase-activated protein kinase 2.
MAP kinase-activated protein kinase 2, sequence (P49137 whole entry): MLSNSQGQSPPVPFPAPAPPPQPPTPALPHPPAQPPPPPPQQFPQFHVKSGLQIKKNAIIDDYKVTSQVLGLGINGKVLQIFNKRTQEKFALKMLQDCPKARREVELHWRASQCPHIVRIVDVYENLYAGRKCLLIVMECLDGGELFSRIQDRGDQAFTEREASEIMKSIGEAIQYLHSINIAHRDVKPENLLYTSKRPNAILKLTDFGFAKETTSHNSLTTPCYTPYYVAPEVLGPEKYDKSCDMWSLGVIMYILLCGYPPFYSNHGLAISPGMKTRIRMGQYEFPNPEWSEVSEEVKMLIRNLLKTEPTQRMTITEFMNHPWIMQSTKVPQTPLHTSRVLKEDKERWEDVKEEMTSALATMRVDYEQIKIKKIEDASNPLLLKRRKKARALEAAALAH
The target of assay [11] is Ribosomal protein S6 kinase (P70S6K) (Homo sapiens, UniProt P23443+Q9UBS0). Description: Inhibition of Ribosomal protein S6 kinase (p70S6K1). The class given is protein-complex assay.
Ribosomal protein S6 kinase (P70S6K), sequence (Q9UBS0 whole entry): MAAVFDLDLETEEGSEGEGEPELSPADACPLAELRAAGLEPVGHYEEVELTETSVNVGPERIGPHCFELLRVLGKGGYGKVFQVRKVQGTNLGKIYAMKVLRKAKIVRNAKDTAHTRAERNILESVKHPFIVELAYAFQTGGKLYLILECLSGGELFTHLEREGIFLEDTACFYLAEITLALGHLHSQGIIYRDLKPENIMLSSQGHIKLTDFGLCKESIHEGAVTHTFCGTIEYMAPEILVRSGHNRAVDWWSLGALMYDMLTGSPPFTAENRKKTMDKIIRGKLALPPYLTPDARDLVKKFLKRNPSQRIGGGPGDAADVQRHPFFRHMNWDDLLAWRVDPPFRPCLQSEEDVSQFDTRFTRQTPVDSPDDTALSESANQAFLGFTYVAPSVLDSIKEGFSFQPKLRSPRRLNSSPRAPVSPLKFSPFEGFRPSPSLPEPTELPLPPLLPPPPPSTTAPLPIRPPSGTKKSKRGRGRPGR
Ribosomal protein S6 kinase (P70S6K), sequence (P23443 whole entry): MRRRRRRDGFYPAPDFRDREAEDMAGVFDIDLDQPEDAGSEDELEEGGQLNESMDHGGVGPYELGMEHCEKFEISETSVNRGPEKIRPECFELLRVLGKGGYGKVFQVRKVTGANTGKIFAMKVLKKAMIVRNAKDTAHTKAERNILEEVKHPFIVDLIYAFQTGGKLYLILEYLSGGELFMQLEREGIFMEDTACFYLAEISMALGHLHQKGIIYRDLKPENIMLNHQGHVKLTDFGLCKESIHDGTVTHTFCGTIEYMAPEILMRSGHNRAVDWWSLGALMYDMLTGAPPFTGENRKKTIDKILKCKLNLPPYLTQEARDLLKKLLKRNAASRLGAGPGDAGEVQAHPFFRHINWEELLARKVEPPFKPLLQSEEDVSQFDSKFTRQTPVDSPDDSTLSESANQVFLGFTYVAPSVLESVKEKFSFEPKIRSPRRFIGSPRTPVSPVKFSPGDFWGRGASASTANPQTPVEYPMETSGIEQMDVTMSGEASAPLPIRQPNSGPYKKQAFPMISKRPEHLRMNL
Assay [12] is described as follows: Inhibition of Mitogen activated protein kinase kinase 1.
Assay [13] deals with Cyclin-dependent kinase 4/cyclin D (Homo sapiens, UniProt P11802+P24385+P30281+P30279). Description: Inhibition of [32P]ATP binding to Cyclin dependant kinase 4-cyclin D. The class given is protein-complex assay. Summed up:
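Human recombinant Cdk–cyclin holoenzymes expressed in insect cells via baculovirus. Each reaction held 20 ng enzyme, 1 µg GST-retinoblastoma substrate and inhibitor dilutions in 20 mM Tris pH 7.4, 50 mM NaCl, 1 mM DTT, 10 mM MgCl2. Started with [32P]ATP (0.25 µCi), at 25 µM for Cdk4 or 12 µM for Cdk2/E, Cdk2/A and Cdc2/B. Ran 15 min at 25 °C. Stopped with TCA and precipitated ≥1 h at 4 °C.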

A short description of assay [14]: Inhibition of 3-phosphoinisitide-dependent protein kinase-1.
In assay [15] the target is Mitogen-activated protein kinase 1 (Homo sapiens, UniProt P28482). The experiment in a line: Inhibition of Mitogen activated protein kinase (MAPK2/erk2).
Mitogen-activated protein kinase 1, sequence (P28482 whole entry): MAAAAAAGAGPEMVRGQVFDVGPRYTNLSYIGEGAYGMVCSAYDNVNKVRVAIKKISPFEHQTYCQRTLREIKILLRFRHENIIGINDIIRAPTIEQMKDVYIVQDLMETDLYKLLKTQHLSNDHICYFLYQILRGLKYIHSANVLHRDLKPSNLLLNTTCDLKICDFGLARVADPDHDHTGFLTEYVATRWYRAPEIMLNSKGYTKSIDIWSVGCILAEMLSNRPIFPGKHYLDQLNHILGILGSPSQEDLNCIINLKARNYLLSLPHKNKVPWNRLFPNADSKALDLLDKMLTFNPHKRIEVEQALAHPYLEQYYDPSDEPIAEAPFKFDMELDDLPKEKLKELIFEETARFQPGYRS
The target in assay [16] is c-Jun N-terminal kinase, JNK (Homo sapiens, UniProt P45983+P53779+P45984). The experiment in a line: Inhibition of c-Jun N-terminal kinase. Type of assay: protein assay.
Assay [17] relates to MDA-MB-435. Description: In vitro inhibitory concentration is measured by the incorporation of [14C]thymidine in human breast carcinoma MDA-MB-435 cell line. The class given is functional, cell-based.
Assay [18] has as its target Fibroblast growth factor receptor (Homo sapiens, UniProt P22607+P11362+P22455+P21802). The experiment in a line: Inhibition of Fibroblast growth factor receptor. Type of assay: protein assay.
The target in assay [19] is T1, MAP kinase-activated protein kinase 5 (Homo sapiens, UniProt Q8IW41).
T1 sequence (Q8IW41 whole entry): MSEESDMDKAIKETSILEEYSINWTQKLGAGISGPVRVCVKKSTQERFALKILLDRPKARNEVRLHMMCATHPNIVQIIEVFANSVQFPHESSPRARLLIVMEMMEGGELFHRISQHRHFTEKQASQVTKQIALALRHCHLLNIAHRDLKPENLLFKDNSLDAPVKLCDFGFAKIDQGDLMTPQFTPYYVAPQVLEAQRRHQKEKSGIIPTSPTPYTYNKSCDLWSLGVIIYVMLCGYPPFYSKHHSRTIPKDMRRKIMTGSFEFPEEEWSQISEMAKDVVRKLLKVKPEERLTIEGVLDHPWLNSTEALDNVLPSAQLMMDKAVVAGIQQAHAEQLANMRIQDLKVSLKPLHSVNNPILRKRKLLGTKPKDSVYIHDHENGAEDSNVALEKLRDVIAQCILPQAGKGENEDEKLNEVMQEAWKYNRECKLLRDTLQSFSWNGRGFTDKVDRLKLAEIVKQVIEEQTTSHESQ
The experiment in a line: Inhibition of p38-regulated/activated kinase (PRAK).

Where only a bound is given, the exact number is not on record here.

Cyclin-dependent kinase 4/cyclin D, sequence (P11802 whole entry): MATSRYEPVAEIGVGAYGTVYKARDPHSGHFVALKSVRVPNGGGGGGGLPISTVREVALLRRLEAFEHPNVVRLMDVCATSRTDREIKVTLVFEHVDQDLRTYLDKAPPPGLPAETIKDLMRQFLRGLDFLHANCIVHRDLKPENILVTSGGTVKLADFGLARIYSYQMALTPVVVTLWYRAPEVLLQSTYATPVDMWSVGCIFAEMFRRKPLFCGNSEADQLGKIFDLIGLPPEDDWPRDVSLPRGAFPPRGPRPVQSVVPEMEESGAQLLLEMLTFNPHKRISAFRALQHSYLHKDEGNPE
Cyclin-dependent kinase 4/cyclin D, sequence (P24385 whole entry): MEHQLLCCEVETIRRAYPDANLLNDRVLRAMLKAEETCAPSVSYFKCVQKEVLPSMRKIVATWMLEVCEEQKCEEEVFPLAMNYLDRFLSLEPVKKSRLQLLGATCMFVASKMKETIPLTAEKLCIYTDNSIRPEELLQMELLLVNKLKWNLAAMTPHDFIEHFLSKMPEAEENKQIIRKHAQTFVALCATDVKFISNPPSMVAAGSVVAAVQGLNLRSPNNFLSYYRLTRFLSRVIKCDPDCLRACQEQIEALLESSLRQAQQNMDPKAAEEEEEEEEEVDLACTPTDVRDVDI
Cyclin-dependent kinase 4/cyclin D, sequence (P30281 whole entry): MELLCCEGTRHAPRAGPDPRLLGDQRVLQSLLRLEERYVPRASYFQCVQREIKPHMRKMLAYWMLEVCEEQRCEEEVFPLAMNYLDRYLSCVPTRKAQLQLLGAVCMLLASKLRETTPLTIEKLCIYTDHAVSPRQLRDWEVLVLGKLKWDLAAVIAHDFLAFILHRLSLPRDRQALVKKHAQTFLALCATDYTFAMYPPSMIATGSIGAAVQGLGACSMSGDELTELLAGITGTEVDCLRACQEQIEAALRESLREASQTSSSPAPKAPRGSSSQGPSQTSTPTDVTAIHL
Cyclin-dependent kinase 4/cyclin D, sequence (P30279 whole entry): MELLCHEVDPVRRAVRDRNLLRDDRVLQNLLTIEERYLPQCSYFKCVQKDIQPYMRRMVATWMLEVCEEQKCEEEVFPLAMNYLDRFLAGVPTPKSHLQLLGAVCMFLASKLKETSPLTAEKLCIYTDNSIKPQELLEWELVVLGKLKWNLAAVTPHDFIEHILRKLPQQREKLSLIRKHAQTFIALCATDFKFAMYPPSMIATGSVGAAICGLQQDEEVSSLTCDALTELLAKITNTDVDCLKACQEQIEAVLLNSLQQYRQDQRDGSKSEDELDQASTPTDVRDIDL
Glycogen synthase kinase-3 beta, sequence (P49841 whole entry): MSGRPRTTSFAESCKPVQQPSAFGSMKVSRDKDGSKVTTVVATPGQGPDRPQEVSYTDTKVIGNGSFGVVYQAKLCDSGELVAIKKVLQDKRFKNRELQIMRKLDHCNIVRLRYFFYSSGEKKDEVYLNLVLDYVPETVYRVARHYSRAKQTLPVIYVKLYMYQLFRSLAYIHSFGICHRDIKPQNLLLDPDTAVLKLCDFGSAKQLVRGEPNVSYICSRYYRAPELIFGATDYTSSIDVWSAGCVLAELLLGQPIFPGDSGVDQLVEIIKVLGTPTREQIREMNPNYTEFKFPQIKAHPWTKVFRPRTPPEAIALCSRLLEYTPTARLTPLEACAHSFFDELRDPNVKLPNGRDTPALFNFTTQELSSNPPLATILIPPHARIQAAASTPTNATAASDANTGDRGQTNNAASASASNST
Ribosomal protein S6 kinase alpha-5, sequence (O75582 whole entry): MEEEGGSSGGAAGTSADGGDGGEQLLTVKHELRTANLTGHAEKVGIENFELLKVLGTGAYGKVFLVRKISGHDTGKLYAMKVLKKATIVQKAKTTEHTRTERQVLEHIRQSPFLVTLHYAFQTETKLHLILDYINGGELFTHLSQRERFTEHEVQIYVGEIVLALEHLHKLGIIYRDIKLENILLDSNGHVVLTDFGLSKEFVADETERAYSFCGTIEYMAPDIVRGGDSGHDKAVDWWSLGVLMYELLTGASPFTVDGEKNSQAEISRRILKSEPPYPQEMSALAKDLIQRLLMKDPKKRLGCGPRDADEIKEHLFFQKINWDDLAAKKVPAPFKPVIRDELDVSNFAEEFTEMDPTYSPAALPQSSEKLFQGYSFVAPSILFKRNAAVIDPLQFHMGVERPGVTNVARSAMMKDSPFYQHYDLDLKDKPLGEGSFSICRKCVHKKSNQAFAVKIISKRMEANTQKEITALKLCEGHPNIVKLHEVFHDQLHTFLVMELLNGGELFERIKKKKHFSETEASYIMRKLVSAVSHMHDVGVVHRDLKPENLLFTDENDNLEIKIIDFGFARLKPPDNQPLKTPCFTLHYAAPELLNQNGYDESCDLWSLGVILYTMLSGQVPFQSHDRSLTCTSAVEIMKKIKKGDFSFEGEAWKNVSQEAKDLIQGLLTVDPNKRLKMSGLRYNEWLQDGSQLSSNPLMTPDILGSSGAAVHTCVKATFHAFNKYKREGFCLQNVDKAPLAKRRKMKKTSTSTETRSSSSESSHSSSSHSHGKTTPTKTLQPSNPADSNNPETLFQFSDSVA
Mitogen-activated protein kinase 11, sequence (Q15759 whole entry): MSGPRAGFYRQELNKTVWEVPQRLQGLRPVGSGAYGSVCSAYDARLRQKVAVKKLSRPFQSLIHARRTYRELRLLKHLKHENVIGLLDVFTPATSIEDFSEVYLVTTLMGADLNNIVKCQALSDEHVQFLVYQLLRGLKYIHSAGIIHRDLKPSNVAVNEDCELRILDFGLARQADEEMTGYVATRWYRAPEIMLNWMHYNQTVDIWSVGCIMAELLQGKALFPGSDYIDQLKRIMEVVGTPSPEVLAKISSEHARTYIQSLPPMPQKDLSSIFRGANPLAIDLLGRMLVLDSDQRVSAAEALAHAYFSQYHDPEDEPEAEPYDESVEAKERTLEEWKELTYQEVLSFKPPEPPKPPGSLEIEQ
Mitogen-activated protein kinase 14, sequence (Q16539 whole entry): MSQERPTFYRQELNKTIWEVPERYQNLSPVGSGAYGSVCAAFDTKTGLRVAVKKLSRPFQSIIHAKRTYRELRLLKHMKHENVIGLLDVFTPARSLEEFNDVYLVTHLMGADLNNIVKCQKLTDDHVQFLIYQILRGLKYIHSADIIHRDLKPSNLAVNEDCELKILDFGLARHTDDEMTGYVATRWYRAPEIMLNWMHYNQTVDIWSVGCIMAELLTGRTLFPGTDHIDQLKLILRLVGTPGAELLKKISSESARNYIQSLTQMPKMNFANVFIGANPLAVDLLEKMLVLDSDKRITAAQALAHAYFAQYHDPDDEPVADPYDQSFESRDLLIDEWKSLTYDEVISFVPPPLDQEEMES

`CC(=O)c1c(C)c2cnc(Nc3ccc(N4CCNCC4)cc3)nc2n(C2CCCC2)c1=O`: the half-maximal inhibitory concentration (IC50) in assay [1], in assay [2], in [3], in assay [4], in assay [5] and in assay [6] was more than 10 µM in each case. Also, the concentration for half-maximal inhibition (IC50) in assay [7], in assay [8], in assay [9], in [10], in assay [11] and in assay [12] was more than 10 µM each time. Also, the IC50 in assay [13] was 2 nM; in assay [14] it was more than 10 µM; in [15], more than 10 µM; in [16], more than 10 µM; in assay [17], 32 nM; in assay [18] it was 1.86 µM. Besides, the IC50 in assay [19] was more than 10 µM.

Usually IC50 stands for the point on the concentration scale where inhibition reaches its midpoint.
